The values that follow come from ChEMBL document CHEMBL4425129, “Exploring Basic Tail Modifications of Coumarin-Based Dual Acetylcholinesterase-Monoamine Oxidase B Inhibitors: Identification of Water-Soluble, Brain-Permeant Neuroprotective Multitarget Agents” (J Med Chem, 2016).

pIC50: −log10 of the molar value. Active and inactive are the calls of the source. The rule behind the calls is not given here.

Data set [1] deals with Cholinesterase (Equus caballus) (UniProt P81908). Briefly: Inhibition of equine serum BChE at 10 uM using butyrylthiocholine iodide as substrate preincubated for 20 mins followed by substrate addition measured for 5 mins by spectrophotometric Ellman's method relative to control. Summed up: (§1)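 BChE from equine serum (13 U/mg), Ellman spectrophotometric method run in 96-well format. Seven inhibitor concentrations, 10^-4 to 10^-10 M, each in triplicate. IC50 from non-linear regression of response against log(concentration). […] Mean of three independent experiments.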

The species entered for data set [2] is Homo sapiens. The data set is described as follows: Selectivity index, ratio of IC50 for human recombinant MAOA to IC50 for human recombinant MAOB.
Data set [3] concerns the target T1, Amine oxidase [flavin-containing] A (Homo sapiens, UniProt P21397).
T1 sequence (P21397 whole entry): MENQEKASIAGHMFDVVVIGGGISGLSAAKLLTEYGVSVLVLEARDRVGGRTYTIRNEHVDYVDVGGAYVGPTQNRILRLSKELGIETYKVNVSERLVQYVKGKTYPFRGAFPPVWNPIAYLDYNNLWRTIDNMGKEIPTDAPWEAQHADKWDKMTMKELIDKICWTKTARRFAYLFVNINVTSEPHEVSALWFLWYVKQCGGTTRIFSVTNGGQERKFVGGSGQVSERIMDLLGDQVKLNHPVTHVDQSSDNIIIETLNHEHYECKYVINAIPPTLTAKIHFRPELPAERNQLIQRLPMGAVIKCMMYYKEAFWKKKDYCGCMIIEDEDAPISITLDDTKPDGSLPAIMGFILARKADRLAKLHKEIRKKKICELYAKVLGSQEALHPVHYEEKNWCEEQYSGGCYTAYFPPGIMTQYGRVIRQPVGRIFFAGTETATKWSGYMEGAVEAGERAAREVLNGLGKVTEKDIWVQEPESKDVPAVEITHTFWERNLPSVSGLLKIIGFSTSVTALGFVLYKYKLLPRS
The data set is described as follows: Inhibition of human recombinant MAOA expressed in microsomes of baculovirus-infected insect cell using kynuramine as substrate preincubated for 20 mins followed by protein addition measured after 30 mins by fluorescence assay. The gist of the method: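 Recombinant human MAO A (baculovirus-infected insect cell microsomes) with kynuramine substrate; inhibitor preincubated 20 min at 37 °C, enzyme then added and incubated 30 min more. Fluorescence at ex/em 320/400 nm. Triplicates, three independent experiments.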

Data set [4] concerns the target T2, Amine oxidase [flavin-containing] B (Homo sapiens, UniProt P27338).
T2 sequence (P27338 whole entry): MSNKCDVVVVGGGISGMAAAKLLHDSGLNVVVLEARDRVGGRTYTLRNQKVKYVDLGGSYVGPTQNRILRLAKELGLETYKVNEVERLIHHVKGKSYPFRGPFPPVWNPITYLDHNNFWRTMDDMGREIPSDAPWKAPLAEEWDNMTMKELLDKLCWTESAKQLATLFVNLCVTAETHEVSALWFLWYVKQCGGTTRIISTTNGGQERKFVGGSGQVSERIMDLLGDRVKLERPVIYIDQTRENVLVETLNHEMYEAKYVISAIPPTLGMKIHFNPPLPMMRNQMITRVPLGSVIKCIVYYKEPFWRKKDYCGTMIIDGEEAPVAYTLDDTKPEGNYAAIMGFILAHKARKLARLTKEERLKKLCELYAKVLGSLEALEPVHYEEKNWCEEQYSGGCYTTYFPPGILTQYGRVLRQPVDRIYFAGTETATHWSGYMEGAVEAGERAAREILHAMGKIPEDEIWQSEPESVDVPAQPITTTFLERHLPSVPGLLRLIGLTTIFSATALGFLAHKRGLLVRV
The data set is described as follows: Inhibition of human recombinant MAOB expressed in microsomes of baculovirus-infected insect cell using kynuramine as substrate preincubated for 20 mins followed by protein addition measured after 30 mins by fluorescence assay.

Data set [5] has as its target Acetylcholinesterase (Electrophorus electricus, UniProt O42275). The data set is described as follows: Inhibition of electric eel AChE using acetylthiocholine iodide as substrate preincubated for 20 mins followed by substrate addition measured for 5 mins by spectrophotometric Ellman's method.
Data set [6] addresses Cholinesterase (Equus caballus, UniProt P81908). Briefly: Inhibition of equine serum BChE using butyrylthiocholine iodide as substrate preincubated for 20 mins followed by substrate addition measured for 5 mins by spectrophotometric Ellman's method. Summed up:
as §1

Data set [7] relates to SH-SY5Y. Briefly: Neuroprotective activity against oligomycin-A-induced oxidative injury in human SH-SY5Y cells assessed as increase in cell viability at 1 uM after 24 hrs by MTT assay. It is filed as functional, cell-based. The gist of the method:
(§2)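 SH-SY5Y cells incubated 24 h with compound at 1 or 10 µM together with H2O2 300 µM, oligomycin-A 10 µM or rotenone 20 µM. Viability by MTT, as % of cells given neither insult nor compound. Triplicates, three repeats; mean ± SD; two-way ANOVA with Bonferroni post hoc test.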

Data set [8] has as its system SH-SY5Y. The data set is described as follows: Neuroprotective activity against H2O2-induced oxidative injury in human SH-SY5Y cells assessed as increase in cell viability at 1 to 10 uM after 24 hrs by MTT assay. It is filed as functional, cell-based. The gist of the method:
as §2

In data set [9] the test system is SH-SY5Y. The data set is described as follows: Neuroprotective activity against rotenone-induced oxidative injury in human SH-SY5Y cells assessed as increase in cell viability at 1 uM after 24 hrs by MTT assay. It is filed as functional, cell-based. Summed up:
as §2

Data set [10] relates to SH-SY5Y. The data set is described as follows: Cytotoxicity against human SH-SY5Y cells assessed as inhibition of cell growth after 24 hrs by MTT assay. The format is cell-based. The gist of the method:
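SH-SY5Y cells exposed 24 h at 37 °C to 0.1, 1, 5, 10 and 50 µM; viability read by MTT at 570 nm versus untreated cells. […] Means ± SD, n = 3.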

The test system of data set [11] is SH-SY5Y. Briefly: Neuroprotective activity against oligomycin-A-induced oxidative injury in human SH-SY5Y cells assessed as increase in cell viability at 10 uM after 24 hrs by MTT assay. The format is functional, cell-based. The gist of the method: as §2
Data set [12] can be described thus: Lipophilicity index, Log K of the compound at 1 mM by RP-HPLC method. It is filed as physicochemical. As to conditions: 1000 µM.

Acetylcholinesterase, sequence (O42275 whole entry): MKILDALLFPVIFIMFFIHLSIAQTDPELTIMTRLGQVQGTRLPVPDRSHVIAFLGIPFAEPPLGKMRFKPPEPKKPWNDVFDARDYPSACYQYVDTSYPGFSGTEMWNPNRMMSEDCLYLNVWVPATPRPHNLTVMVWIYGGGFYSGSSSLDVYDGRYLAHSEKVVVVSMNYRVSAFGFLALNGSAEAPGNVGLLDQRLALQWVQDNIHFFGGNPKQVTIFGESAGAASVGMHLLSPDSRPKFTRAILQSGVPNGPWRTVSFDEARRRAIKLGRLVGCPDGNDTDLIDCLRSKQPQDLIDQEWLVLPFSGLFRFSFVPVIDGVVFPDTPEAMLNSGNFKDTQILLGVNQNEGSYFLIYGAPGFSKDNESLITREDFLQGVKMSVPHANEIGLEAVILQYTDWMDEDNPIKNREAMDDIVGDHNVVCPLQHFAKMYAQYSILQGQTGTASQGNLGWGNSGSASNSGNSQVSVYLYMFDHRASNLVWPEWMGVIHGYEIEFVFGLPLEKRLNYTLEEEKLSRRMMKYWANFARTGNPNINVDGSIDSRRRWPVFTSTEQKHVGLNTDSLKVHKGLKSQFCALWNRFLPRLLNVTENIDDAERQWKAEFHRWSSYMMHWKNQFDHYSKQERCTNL
Cholinesterase (Equus caballus), sequence (P81908 whole entry): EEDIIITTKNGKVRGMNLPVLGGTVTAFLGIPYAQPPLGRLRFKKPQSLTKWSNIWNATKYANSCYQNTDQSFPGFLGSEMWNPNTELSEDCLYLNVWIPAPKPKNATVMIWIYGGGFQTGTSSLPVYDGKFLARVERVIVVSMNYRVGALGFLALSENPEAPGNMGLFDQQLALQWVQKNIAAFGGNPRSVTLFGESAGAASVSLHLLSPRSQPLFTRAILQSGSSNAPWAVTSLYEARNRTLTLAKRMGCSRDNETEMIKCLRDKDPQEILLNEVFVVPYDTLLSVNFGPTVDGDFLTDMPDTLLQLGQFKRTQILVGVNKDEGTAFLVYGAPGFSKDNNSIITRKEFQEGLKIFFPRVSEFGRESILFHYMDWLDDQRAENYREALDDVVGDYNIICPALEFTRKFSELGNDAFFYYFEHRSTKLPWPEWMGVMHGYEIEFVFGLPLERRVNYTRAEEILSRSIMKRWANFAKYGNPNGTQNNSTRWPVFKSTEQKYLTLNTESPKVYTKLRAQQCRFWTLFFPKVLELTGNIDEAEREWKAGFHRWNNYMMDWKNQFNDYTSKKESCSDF
Cholinesterase, sequence (P81908 whole entry): as above

In data set [1], `Cc1c(C)c2ccc(OC3CCN(Cc4ccc(C#N)cc4)CC3)cc2oc1=O` had an inhibition of 48%. Also, the Ratio IC50 in [2] stood at 2. The values for the negative logarithm of the IC50 (pIC50) in data set [3], in data set [4] and in [5] were 5.89, 6.18 and 6.01, respectively.

For the compound `Cc1c(C)c2ccc(OC3CCN(CC(=O)c4ccccc4)CC3)cc2oc1=O`, in data set [1], the inhibition was found to be 45%. Moreover, the pIC50 in [3] is 5.71; in data set [4], 6.94; in data set [5], 5.42.

In data set [1], `Cc1c(C)c2ccc(OC3CCN(Cc4ccc(Cl)cc4)CC3)cc2oc1=O` gave an inhibition of 29%. The Ratio IC50 in data set [2] turned out to be 2. Moreover, the pIC50 in data set [3] was 5.80; in data set [4] it was 6.06; in data set [5] it was 5.81.

On to `Cc1c(C)c2ccc(OC3CCN(Cc4ccccc4)CC3)cc2oc1=O`, for which the negative-log IC50 (pIC50) in [3] is 5.44; in data set [4], 6.35; in data set [5] it was 6.11; in data set [6] it was 5.02.

In the case of `Cc1c(C)c2ccc(OCC3CCN(Cc4cccc(Cl)c4)CC3)cc2oc1=O`, the result in data set [7] was inactive. Further, the negative logarithm of the IC50 (pIC50) in data set [3] is 6.15; in [4], 7.05; in data set [5] it was 5.99; in [6], 5.22.

`Cc1c(C)c2ccc(OCC3CCN(Cc4ccc(C#N)cc4)CC3)cc2oc1=O` yielded an inhibition in [1] of 27%. The results for the negative-log IC50 (pIC50) in data set [3], in data set [4] and in data set [5] were 5.00, 6.26 and 5.74, respectively.

On to `Cc1c(C)c2ccc(OCC3CCCN(Cc4ccc(F)cc4)C3)cc2oc1=O` (racemic), for which the outcome in data set [8] and in data set [9] was Active. In addition, the negative logarithm of the IC50 (pIC50) in data set [3] was 5.95; in [4] it was 6.79; in data set [5] it was 5.84; in data set [6] it was 5.43.

Consider `Cc1c(C)c2ccc(OCC3CCCN(Cc4cccc(Br)c4)C3)cc2oc1=O` (single isomer, unassigned; (+)) [listing 1 of 2 here], for which the negative-log IC50 (pIC50) in [3] is 6.27; in data set [4], 7.59; in [5], 5.49.

On to `COc1ccc(CN2CCCC(COc3ccc4c(C)c(C)c(=O)oc4c3)C2)cc1OC` (racemic), for which the pIC50 in [10] is 5.00; in [3], 5.76; in data set [4], 7.05; in [5], 5.66; in [6], 5.22. In addition, the result in data set [7] and in data set [11] was inactive.

Regarding `Cc1c(C)c2ccc(OCC3CCCN(Cc4ccc(S(C)(=O)=O)cc4)C3)cc2oc1=O` (racemic), the inhibition in [1] is 10%. For the same compound, the results for the pIC50 in data set [3], in data set [4] and in data set [5] were 6.68, 6.95 and 6.07, respectively.

For the compound `Cc1c(C)c2ccc(OCC3CCCN(Cc4ccc(Cl)cc4)C3)cc2oc1=O` (racemic), the pIC50 is 6.09 in data set [3], 7.30 in data set [4], 5.54 in data set [5] and 5.23 in data set [6].

Turning to `Cc1c(C)c2ccc(OCC3CCN(C)CC3)cc2oc1=O`, the inhibition in data set [1] worked out at 14%. For the same compound, the values for the pIC50 in data set [3], in data set [4] and in [5] were 4.78, 6.53 and 6.17, respectively.

For the compound `Cc1c(C)c2ccc(OCCCCN3CCc4ccccc4C3)cc2oc1=O`, the negative logarithm of the IC50 (pIC50) in data set [3] was 5.65; in [4], 6.21; in data set [5], 5.94; in [6] it was 5.58.

On to `Cc1c(C)c2ccc(OCC3CCCN(Cc4cccc(Br)c4)C3)cc2oc1=O` (single isomer, unassigned; (-)) [listing 1 of 2 here], for which the values for the pIC50 in data set [3], in data set [4] and in data set [5] were 5.95, 6.71 and 5.76, respectively.

Turning to `Cc1c(C)c2ccc(OCC3CCCN(Cc4ccc(C#N)cc4)C3)cc2oc1=O` (racemic), the inhibition in data set [1] is 36%. Further, the Ratio IC50 in [2] worked out at 133. The pIC50 in [3] is 5.35; in data set [4], 7.47; in data set [5] it was 5.55.

For the compound `Cc1c(C)c2ccc(OCC3CCCN(Cc4cccc(Cl)c4)C3)cc2oc1=O` (racemic), the result in data set [8] was Active. Also, the pIC50 in [10] is 4.89; in data set [3] it was 6.01; in data set [4], 7.44; in data set [5], 5.93; in data set [6], 5.33. In data set [11], the outcome was inactive.

With `Cc1c(C)c2ccc(OCCCN3CCc4ccccc4C3)cc2oc1=O`, the pIC50 was 5.57 in data set [3], 6.53 in data set [4], 5.91 in data set [5] and 6.02 in [6].

Consider `Cc1c(C)c2ccc(OCC3CCCN(Cc4cccc(Br)c4)C3)cc2oc1=O` (single isomer, unassigned; (-)) [listing 2 of 2 here], for which the inhibition in data set [1] turned out to be 26%.

For the compound `Cc1c(C)c2ccc(OCC3CCCN(Cc4ccccc4)C3)cc2oc1=O` (single isomer, unassigned; (-)), the negative logarithm of the IC50 (pIC50) in data set [3] was 5.64; in data set [5], 6.11; in [6] it was 5.09.

For the compound `Cc1c(C)c2ccc(OCC3CCCN(Cc4cccc(Br)c4)C3)cc2oc1=O` (single isomer, unassigned; (+)) [listing 2 of 2 here], the inhibition in data set [1] was found to be 36%. In addition, the Ratio IC50 in data set [2] amounted to 21.

Compound `CCCCN1CCC(Oc2ccc3c(C)c(C)c(=O)oc3c2)CC1` yielded an inhibition in data set [1] of 35%. The values for the pIC50 in data set [3], in data set [4] and in data set [5] were 4.62, 5.85 and 6.00, respectively.

`Cc1c(C)c2ccc(OC3CCN(C)CC3)cc2oc1=O` displayed an inhibition in [1] of 11%. In addition, the pIC50 is 4.93 in [3], 6.56 in [4] and 5.89 in [5].

Turning to `Cc1c(C)c2ccc(OCC3CCCN(Cc4ccccc4)C3)cc2oc1=O` (stereo in doubt; (+)-5b), the negative logarithm of the IC50 (pIC50) is 5.42 in data set [3], 5.74 in data set [5] and 5.54 in data set [6].

Compound `Cc1c(C)c2ccc(OC3CCN(Cc4cccc(Cl)c4)CC3)cc2oc1=O` had an inhibition in data set [1] of 28%. The pIC50 in [3] is 6.06; in data set [4], 6.55; in data set [5], 5.97.

For the compound `CN(Cc1ccccc1)Cc1ccc(COc2ccc3c(CO)cc(=O)oc3c2)cc1`, the “log K” value in data set [12] was 1.87.

In the case of `Cc1c(C)c2ccc(OC3CCN(CCc4ccccc4)CC3)cc2oc1=O`, the pIC50 was 4.91 in data set [3], 5.60 in data set [4], 5.78 in data set [5] and 5.75 in data set [6].
